In ChEMBL document CHEMBL5131497, “Design, Synthesis, and Characterization of TNP-2198, a Dual-Targeted Rifamycin-Nitroimidazole Conjugate with Potent Activity against Microaerophilic and Anaerobic Bacterial Pathogens” (J Med Chem, 2022):
In brackets after ≈: the same amount, converted by molar mass.

Assays:
Assay type in all cases: functional
[1] = test system: Helicobacter pylori; assay: Antibacterial activity against Helicobacter pylori infected in C57/BL6 mouse assessed as bacterial load in stomach at 1 mg/kg administered twice daily via oral gavage starting from 7 days post inoculation and administered for 7 days in presence of 10 mg/kg clarithromycin and 20 mg/kg amoxicillin (reference value: 5.25 log10CFU); conditions: time 7 day
[2] = test system: Staphylococcus aureus; assay: Antibacterial activity against Staphylococcus aureus ATCC 29213
[3] = test system: Clostridioides difficile; assay: Antibacterial activity against Clostridioides difficile ATCC 9689
[4] = test system: Helicobacter pylori; assay: Antibacterial activity against Helicobacter pylori ATCC 700392
Outline: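 Agar dilution per CLSI. Wild-type H. pylori ATCC 700392 (CB1531). Drugs prepared from 100× stocks as 2-fold dilutions in Mueller–Hinton agar with aged (≥2 weeks) sheep blood (5% v/v). Combinations were at 1:1 molar ratio. MIC read after 5 days at 35 °C under microaerobic atmosphere from a campylobacter gas-generating system.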

[5] = test system: Helicobacter pylori; assay: Antibacterial activity against metronidazole-resistant Helicobacter pylori CB1573 harboring rdxAR16S mutant at 1:1 compound to metronidazole molar ratio measured after 5 days in presence of metronidazole by agar dilution method; conditions: CB1573, 120 h, time 5 day
Outline: (§1)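 Agar dilution per CLSI. Wild-type ATCC 700392 (CB1531) and its derivatives carry defined resistance determinants. Drugs, alone or in 1:1 molar mixtures, were diluted 2-fold from 100× stocks into Mueller–Hinton agar with aged (≥2 weeks) sheep blood (5% v/v). MIC read after 5 days at 35 °C under microaerobic conditions from a campylobacter gas-generating system.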

[6] = test system: Helicobacter pylori; assay: Antibacterial activity against rifampicin-resistant Helicobacter pylori CB1903 harboring rpoBD530V mutant measured after 5 days by agar dilution method; conditions: CB1903, 120 h, time 5 day; outline: as §1
[7] = test system: Helicobacter pylori; assay: Antibacterial activity against rifampicin-resistant Helicobacter pylori CB1902 harboring rpoBV149F mutant measured after 5 days by agar dilution method; conditions: CB1902, 120 h, time 5 day; outline: as §1
[8] = test system: Helicobacter pylori; assay: Antibacterial activity against rifampicin-resistant Helicobacter pylori CB1902 harboring rpoBV149F mutant at 1:1 compound to metronidazole molar ratio measured after 5 days in presence of metronidazole by agar dilution method; conditions: CB1902, 120 h, time 5 day; outline: as §1
[9] = test system: Helicobacter pylori; assay: Antibacterial activity against rifampicin-resistant Helicobacter pylori CB1903 harboring rpoBD530V mutant at 1:1 compound to metronidazole molar ratio measured after 5 days in presence of metronidazole by agar dilution method; conditions: CB1903, 120 h, time 5 day; outline: as §1
[10] = test system: Helicobacter pylori; assay: Antibacterial activity against rifampicin-resistant Helicobacter pylori CB1614 harboring rpoBL525I/D530N mutant measured after 5 days by agar dilution method; conditions: CB1614, 120 h, time 5 day; outline: as §1
[11] = test system: Helicobacter pylori; assay: Antibacterial activity against rifampicin-resistant Helicobacter pylori CB1614 harboring rpoBL525I/D530N at 1:1 compound to metronidazole molar ratio measured after 5 days in presence of metronidazole by agar dilution method; conditions: CB1614, 120 h, time 5 day; outline: as §1
[12] = test system: Helicobacter pylori; assay: Antibacterial activity against metronidazole/rifampicin-resistant Helicobacter pylori CB1771 harboring rpoBL525I/D530N/rdxAE75stop mutant measured after 5 days by agar dilution method; conditions: CB1771, 120 h, time 5 day; outline: as §1
[13] = test system: Helicobacter pylori; assay: Antibacterial activity against metronidazole/rifampicin-resistant Helicobacter pylori CB1771 harboring rpoBL525I/D530N/rdxAE75stop mutant at 1:1 compound to metronidazole molar ratio measured after 5 days in presence of metronidazole by agar dilution method; conditions: CB1771, 120 h, time 5 day; outline: as §1
[14] = test system: Helicobacter pylori; assay: Antibacterial activity against metronidazole/rifampicin-resistant Helicobacter pylori CB1893 harboring rpoBL525I/D530N/rdxAR16S mutant measured after 5 days by agar dilution method; conditions: CB1893, 120 h, time 5 day; outline: as §1
[15] = test system: Helicobacter pylori; assay: Antibacterial activity against metronidazole/rifampicin-resistant Helicobacter pylori CB1893 harboring rpoBL525I/D530N/rdxAR16S mutant at 1:1 compound to metronidazole molar ratio measured after 5 days in presence of metronidazole by agar dilution method; conditions: CB1893, 120 h, time 5 day; outline: as §1
[16] = test system: Bacteroides fragilis; assay: Antibacterial activity against metronidazole-resistant Bacteroides fragilis MMX 3387
[17] = test system: Bacteroides thetaiotaomicron; assay: Antibacterial activity against metronidazole-resistant Bacteroides thetaiotaomicron MMX 3409
[18] = test system: Campylobacter gracilis; assay: Antibacterial activity against Bacteroides gracilis ATCC 33236 MMX 1270
[19] = test system: Bacteroides uniformis; assay: Antibacterial activity against Bacteroides uniformis MMX 1277
[20] = test system: Phocaeicola vulgatus; assay: Antibacterial activity against Bacteroides vulgatus MMX 8348
[21] = test system: Clostridioides difficile; assay: Antibacterial activity against rifampicin-resistant Clostridium difficile MMX 3587
[22] = test system: Peptostreptococcus sp.; assay: Antibacterial activity against Peptostreptococcus magnus ATCC 14956
[23] = test system: Prevotella disiens; assay: Antibacterial activity against Prevotella disiens MMX 3457
[24] = test system: Helicobacter pylori; assay: Antibacterial activity against rifampicin resistant Helicobacter pylori harboring rpoBL525I/D530N mutant
[25] = test system: Clostridioides difficile; assay: Antibacterial activity against rifampicin-resistant Clostridioides difficile harboring rpoBQ489K mutant
[26] = test system: Clostridioides difficile; assay: Antibacterial activity against Clostridioides difficile BAA 1382

Row | MIC [2] [µg/mL] | MIC [3] [µg/mL] | MIC [4] [µg/mL] | Structure (SMILES) | other results
1 | – | – | – | COc1ccc2[nH]c([S+]([O-])Cc3ncc(C)c(OC)c3C)nc2c1 (configuration not stated) [OMEPRAZOLE] | Activity [1]: 1.7 log10CFU
2 | > 32 | 16 (≈ 44.5 µM) | 2 (≈ 5.57 µM) | O=[N+]([O-])c1cn2c(n1)OC[C@@H](OCc1ccc(OC(F)(F)F)cc1)C2 [PRETOMANID] | –
3 | < 0.008 | 0.03 (≈ 0.0259 µM) | 0.06 (≈ 0.0518 µM) | CO[C@H]1/C=C/O[C@@]2(C)Oc3c(C)c(O)c4c(=O)c(c5oc6cc(N7CCN(c8ccc(OCC9(C)Cn%10cc([N+](=O)[O-])nc%10O9)cc8)CC7)cc(O)c6nc-5c4c3C2=O)NC(=O)/C(C)=C\C=C\[C@H](C)[C@H](O)[C@@H](C)[C@@H](O)[C@@H](C)[C@H](OC(C)=O)[C@@H]1C (some centres not stated) | –
4 | 0.004 (≈ 0.00425 µM) | 0.001 (≈ 0.00106 µM) | 0.002 (≈ 0.00213 µM) | CO[C@H]1/C=C/O[C@@]2(C)Oc3c(C)c(O)c4c(=O)c(c5oc6cc(N7CCN(CC(C)C)CC7)cc(O)c6nc-5c4c3C2=O)NC(=O)/C(C)=C\C=C\[C@H](C)[C@H](O)[C@@H](C)[C@@H](O)[C@@H](C)[C@H](OC(C)=O)[C@@H]1C [RIFALAZIL] | –
5 | – | – | – | CCC[C@@H]1C[C@@H](C(=O)N[C@@H]([C@H]2O[C@H](SC)[C@H](O)[C@@H](O)[C@H]2O)[C@H](C)Cl)N(C)C1 [CLINDAMYCIN] | MIC [16]: 2 µg/mL (≈ 4.71 µM); MIC [17]: > 64 µg/mL; MIC [18]: 0.06 µg/mL (≈ 0.141 µM); MIC [19]: 0.25 µg/mL (≈ 0.588 µM); MIC [20]: 0.25 µg/mL (≈ 0.588 µM); MIC [21]: 8 µg/mL (≈ 18.8 µM); MIC [22]: 1 µg/mL (≈ 2.35 µM); MIC [23]: 0.25 µg/mL (≈ 0.588 µM)
6 | 0.015 (≈ 0.0157 µM) | – | 0.06 (≈ 0.0626 µM) | CO[C@H]1/C=C/O[C@@]2(C)Oc3c(C)c(O)c4c(c3C2=O)C2=NC3(CCN(CC5Cn6cc([N+](=O)[O-])nc6O5)CC3)NC2=C(NC(=O)/C(C)=C\C=C\[C@H](C)[C@H](O)[C@@H](C)[C@@H](O)[C@@H](C)[C@H](OC(C)=O)[C@@H]1C)C4=O (some centres not stated) | –
7 | 0.25 (≈ 0.231 µM) | – | 4 (≈ 3.69 µM) | CO[C@H]1/C=C/O[C@@]2(C)Oc3c(C)c(O)c4c(O)c(c(N5CCN(C(=O)c6ccc(OCC7(C)Cn8cc([N+](=O)[O-])nc8O7)cc6)CC5)c(O)c4c3C2=O)NC(=O)/C(C)=C\C=C\[C@H](C)[C@H](O)[C@@H](C)[C@@H](O)[C@@H](C)[C@H](OC(C)=O)[C@@H]1C (some centres not stated) | –
8 | < 0.004 | – | 0.25 (≈ 0.237 µM) | CO[C@H]1/C=C/O[C@@]2(C)Oc3c(C)c(O)c4c(O)c(c(N5CCN(Cc6ccc(OCC7Cn8cc([N+](=O)[O-])nc8O7)cc6)CC5)c(O)c4c3C2=O)NC(=O)/C(C)=C\C=C\[C@H](C)[C@H](O)[C@@H](C)[C@@H](O)[C@@H](C)[C@H](OC(C)=O)[C@@H]1C (some centres not stated) | –
9 | > 32 | > 16 | 2 (≈ 3.74 µM) | C[C@]1(COc2ccc(N3CCC(Oc4ccc(OC(F)(F)F)cc4)CC3)cc2)Cn2cc([N+](=O)[O-])nc2O1 | –

Row | Structure (SMILES) | MIC [2] [µg/mL] | MIC [3] [µg/mL] | MIC [4] [µg/mL] | other results
10 | CO[C@H]1/C=C/O[C@@]2(C)Oc3c(C)c(O)c4c(c3C2=O)C2=NC3(CCN(CC(C)C)CC3)NC2=C(NC(=O)/C(C)=C\C=C\[C@H](C)[C@H](O)[C@@H](C)[C@@H](O)[C@@H](C)[C@H](OC(C)=O)[C@@H]1C)C4=O [RIFABUTIN] | 0.03 (≈ 0.0354 µM) | 0.0001 (≈ 0.000118 µM) | 0.001 (≈ 0.00118 µM) | MIC [5]: ≤ 0.002 µg/mL; MIC [6]: 16 µg/mL (≈ 18.9 µM); MIC [7]: 16 µg/mL (≈ 18.9 µM); MIC [8]: 2 µg/mL; MIC [9]: 1 µg/mL; MIC [10]: 16 µg/mL (≈ 18.9 µM); MIC [11]: 2 µg/mL; MIC [12]: 16 µg/mL (≈ 18.9 µM); MIC [13]: 16 µg/mL; MIC [14]: 16 µg/mL (≈ 18.9 µM); MIC [15]: 16 µg/mL
11 | CO[C@H]1/C=C/O[C@@]2(C)Oc3c(C)c(O)c4c(=O)c(c5oc6cc(N7CCN(CCn8c([N+](=O)[O-])cnc8C)CC7)cc(O)c6nc-5c4c3C2=O)NC(=O)/C(C)=C\C=C\[C@H](C)[C@H](O)[C@@H](C)[C@@H](O)[C@@H](C)[C@H](OC(C)=O)[C@@H]1C | < 0.03 | 0.002 (≈ 0.00193 µM) | 0.004 (≈ 0.00385 µM) | MIC [24]: 0.5 µg/mL (≈ 0.482 µM); MIC [25]: 2 µg/mL (≈ 1.93 µM); MIC [26]: 0.001 µg/mL (≈ 0.000963 µM)
